Assay results taken from ChEMBL document CHEMBL1158186, “Design, synthesis, and bioactivity of putative tubulin ligands with adamantane core” (Bioorg Med Chem Lett, 2008).
The source made the active and inactive calls. The calls are words filed in the database; no cut-off is given here.

How the values were obtained:
[1] = system: A549; assay: Cytotoxicity against human A549 cells; format: functional, cell-based
[2] = system: A549; assay: Cytotoxicity against human A549 cells assessed as formation of shortened aggregates of mirotube bundles at 5 uM by immuno-fluorescent microscopy; format: functional, cell-based
How it was run: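 A549 cells were treated with compound at the concentration given in the line, then fixed with polyformaldehyde. Microtubules were stained with primary mouse anti-α-tubulin and a secondary Alexa 488-labelled rabbit anti-mouse antibody. Cells were examined by immunofluorescence microscopy for microtubule bundles and shortened aggregates.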

[3] = species: Bos taurus; assay: Induction of bovine tubulin polymerization relative to taxol; design: concentration or dose not given beside the values
[4] = species: Bos taurus; assay: Induction of bovine tubulin aggregation by SDS-PAGE
How it was run: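 Sedimentation assay using tubulin purified from bovine brain, incubated with compound. Pellets were resolved by SDS–PAGE. Pelleted tubulin was expressed relative to the amount pelleted after incubation with taxol, set as 100%. DMSO served as the negative control.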

[5] = species: Bos taurus; assay: Induction of bovine tubulin aggregation by electron microscopy using uranyl acetate staining
How it was run: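 Tubulin purified from bovine brain was incubated with compound. Samples were negatively stained with uranyl acetate and examined by electron microscopy for aggregates.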

Row | Compound | IC50 [1] [µM] | Activity [2] | Activity [3] [%] | Activity [4] | Activity [5]
1 | COc1cc2c(c(OC)c1OC)-c1ccc(OC)c(=O)cc1[C@@H](NC(=O)CCCCCC(=O)OC1C3CC4CC1CC(OC(=O)[C@H](O)[C@@H](NC(=O)OC(C)(C)C)c1ccccc1)(C4)C3)CC2 (mixture of isomers) | 0.0006 | Active | – | – | –
2 | O=C(N[C@@H](c1ccccc1)[C@@H](O)C(=O)OC12CC3CC(CC(C3)C1)C2)c1ccccc1 | 5.6 | – | 57.1 | Active | Active
3 | CC(=O)O[C@H]1C(=O)[C@@]2(C)[C@H]([C@H](OC(=O)c3ccccc3)[C@]3(O)C[C@H](OC(=O)[C@H](O)[C@@H](NC(=O)c4ccccc4)c4ccccc4)C(C)=C1C3(C)C)[C@]1(OC(C)=O)CO[C@@H]1C[C@@H]2O [PACLITAXEL] | 0.002 | – | – | – | –
4 | CC(C)(C)OC(=O)N[C@@H](c1ccccc1)[C@@H](O)C(=O)O[C@H]1C[C@H]2C[C@@H](C1)C[C@@H](C(=O)OC1COC1)C2 | 3.8 | – | 25.3 | Active | –
5 | CC(C)(C)OC(=O)N[C@@H](c1ccccc1)[C@@H](O)C(=O)OC12CC3CC(C1)CC(C(=O)OC1COC1)(C3)C2 | 2.5 | – | 27.1 | Active | Active
6 | O=C(N[C@@H](c1ccccc1)[C@@H](O)C(=O)OC12CC3CC(C1)C(OC(=O)c1ccccc1)C(C3)C2)c1ccccc1 (mixture of isomers) | 9.5 | – | 32.3 | Active | Active
7 | O=C(CCNC(=O)c1ccccc1)OC12CC3CC(CC(C3)C1)C2 | – | – | 32.9 | Active | –
